According to the EternaBench riboswitch data:

System: MS2 coat protein
Test: apparent Kd, MS2 coat protein; higher = weaker binding; RNA-MaP array; FMN 200 µM where present
Summary of the method: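 On Illumina sequencing-chip clusters, designs were transcribed by stalled E. coli RNA polymerase and titrated with SNAP-549-labelled MS2 coat protein (0.7 or 1.5 nM, doubling to 3 µM), without and then with constant ligand, in 100 mM Tris-HCl pH 7.5, 80 mM KCl, 4 mM MgCl2, BSA, DTT, yeast tRNA and Tween-20. Apparent Kd is the median of filtered per-cluster curve fits to green signal normalised to red-channel RNA signal and control-cluster median Fmax.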

[1] = designed as: ON switch for flavin mononucleotide, no ligand
[2] = ligand present: flavin mononucleotide, designed as: ON switch for flavin mononucleotide
[3] = designed as: OFF switch for flavin mononucleotide, no ligand
[4] = ligand present: flavin mononucleotide, designed as: OFF switch for flavin mononucleotide

Sequence | apparent Kd [1] [µM] | apparent Kd [2] [µM] | apparent Kd [3] [µM] | apparent Kd [4] [µM]
AGGACGGGUAAGAAGGCGUUCUCACAUGAGGAUCACCCAUGUCGAAGGAUGAGGAUAUUGGCCGAGGGUGGCGUUUUGUGACGA | 0.0309 | 0.00935 | – | –
AGUCUGAGAGGAUAUACAUGAAAAAAAAAAGUUAGAUCCCUACAUGAGGAUCACCCAUGUAGAAGGCUCUGACA | – | – | 0.0192 | 0.0167
GGGUACAUCGGAGGAUAUCAAGUAAAUACAUGAGGAUCACCCAUGUCGAUGGAGACAUCGGAGAUUGAGAAGGCCGAUGUACCG | 0.006 | 0.00542 | – | –
GGUGCGUAUGUGAGGAUAUGCUGGUCCUUGGCUCGGCAGAAGGCACAUGAGGAUCACCCAUGUGGUGUCGUACU | – | – | 0.13 | 0.046
AGUGACGACGAGGAUAUUCCGGUAGCCUACUAAGAAGAAGGUGUCACAUGAGGAUCACCCAUGUUUAGUUUCGC | – | – | 0.141 | 0.0687
UUACCUCAUGAGAAGGACAUGAGGAUCACCCAUGUAGGAUAUCGUGGGAGACAGGUAUUGAAUCUUCGGAUUCAAUACCUGUCU | 0.418 | 0.0255 | – | –
AAUAAACUCACAGGAUAUAGCAGAGGUCGCGUGUACUUACAGGCGACUAUGCUAGAAGGGUGACCACAUGAGGAUCACCCAUGU | 0.746 | 0.137 | – | –
GCAAGAACGGGUCAGUCCCAGAUGAGAAGGGUAGGUGGCGAUGAGUACAUGAGGAUCACCCAUGUACAGGAUAUCAUCAUUGUA | – | – | 0.00763 | 0.00866
AAAAAACAUGAGGAUCACCCAUGUAAAAAAAUGGGAGGAUAUCUGAAUUAAUUAAAUUAAGGAGAAGGCCUAAAAA | 0.239 | 0.0319 | – | –
AUAUUAUUGAUCCAUUUUUUCAACAUGAGGAUCACCCAUGUGCAGGAUAUCGUGUGUUUUAUCAACGAGAAGGGCAAAUUCAUU | – | – | 0.0942 | 0.215
AGUACAUCAGGAUAUACAUGAAAGAUCAUCAUGACCUUUCUACAUGAGGAUCACCCAUGUAGAAGGGAUGUACA | – | – | 0.0202 | 0.038
GGAAAGCAAGGAUAUACAAACAAACAAACAAACAAAAGGGAACAUGAGGAUCACCCAUGUAGAAGGUGCAAACA | – | – | 0.0417 | 0.0375
GGACGUCACAUGAACAUGAGGAUCACCCAUGUAAAUUCUCAUGAGGAUAUGGAACCUAAUUGGUUCCAGAAGGCGUGGACGUCC | 0.849 | 0.489 | – | –
CUAGUUGUCGCAGGAUAUGCCCGCUGGUUGGAGGCAGAAGGGUGACACCAAAUAUUAUACAUGAGGAUCACCCAUGUCGCCAAC | 0.0179 | 0.0193 | – | –
CUUCUUGGGCAAGGAUAUCCUGUGCGGUUCCGGCUCGUGUCUGUCACAUGAGGAUCACCCAUGUGGGAGAAGGUGCCUGCGGUC | – | – | 0.00615 | 0.00679
UUGGACGUCGUAGGAUAUGUAGGAUAUUCCUACAUGAGGAUCACCCAUGUUGACAUGGAAGAAGGACAGAAGGACGAUGUCCAU | 0.566 | 0.0142 | – | –
UCAAAUGCCGUAGGAUAUAAUGUGCGCCGUCCGUGAGAUGUAAAUUGACAUGAGGAUCACCCAUGUUAGAAGGGCGGCAUCAGC | – | – | 0.00588 | 0.00592
AGUCAUACAGGAUAUACAUGAGGAUCACCCAUGUAAAUCCUACAUGGGUGAUCCUCAUGUAGAAGGGUAUGACA | – | – | 0.0117 | 0.0104
AACAGGACAGGAUAUACAUGAGGAUCACCCAUGUAGGAAUUAAGCAGCGUACCACACAGUAGAAGGGUCAUGGA | – | – | 0.0355 | 0.0346
AAUAUGUUGCAGAAGGUUAUAUUUUUUUCGUUCCUCAUGACAUGAGGAUCACCCAUGUAUUUGUUGAAGGAUAUGCAAUAUAUU | – | – | 0.0199 | 0.0176
UGAUUUUCUUCUAACUAUCACCACAUGAGGAUCACCCAUGUCAAGGAUAUAGAGCGCGCUGGGUUCUAGAAGGUGGCGUGCCAA | – | – | 0.00752 | 0.00647
UCCUACAUCGGAGGAUAUCAUGUGUAAACAUGAGGAUCACCCAUGUCGUACGAUAGUACGGAGAUUGAGAAGGCCGAUGUAGGU | 0.0939 | 0.0173 | – | –
GUCAGCUCGUGAGGAUAUACAACACUGCUUCGGCAGUGUAUUAAGAUCACAUGAGGAUCACCCAUGUAGAAGGCGCGAGCUGAU | – | – | 0.0133 | 0.243
UUCAUGUGAGGAUAUGCGGCGCCAGGCGAGCCUGGCACUGAGCAGAAGGCACAUGAGGAUCACCCAUGUGCUCC | – | – | 0.0335 | 0.0735

Sequence | apparent Kd [1] [µM] | apparent Kd [2] [µM] | apparent Kd [3] [µM] | apparent Kd [4] [µM]
ACAAAGUGAGGAUAUGCUAUCGUACAUUAUUGUUAUCGUUUGCAGAAGGCACAUGAGGAUCACCCAUGUAAGAA | – | – | 0.0294 | 0.0305
GCCGGAGCAGGAUAUUCAAUAUCACACAUGAGGAUCACCCAUGUCCAGCGAAAGCUGGAGGGAGAAGGGCUCUGGC | – | – | 0.0708 | 0.0203
CCGGAAAUGCAGGAUAUCGUAUCGGAUACGAUACGAGAAGGGUAUACAUGAGGAUCACCCAUGUGUCCUGCCGG | – | – | 0.0425 | 0.0406
AUGAAAGUAACACAGGAUAUCCAGGAUACAACAUGAGGAUCACCCAUGUACAUACGAACGUAUAAGGAGAAGGGUGGAUGAUCUUC | 0.215 | 0.264 | – | –
GCCAUCGCAUGAGGAUAUGCUCCCGUUUCGGGAGCAGAAGGCAUGCCAUAAGACAUGAGGAUCACCCAUGUAGUUAAGAUGGCA | 0.00571 | 0.00575 | – | –
AAGCCCUGAGGAUAUCCCAACUCGCACAUGAGGAUCACCCAUGUCCUCCUCUGGGCUUCGGGAGAAGGCAGGUCUC | – | – | 0.0431 | 0.114
CCCGCGAUGUCAGGAUAUAGUCGGAGGUGCAGACUAGAAGGGACAUGAGGAUCACCCAUGUGCGUAAACAUUUGAAACCCAGGU | – | – | 0.0165 | 0.0331
GUUUUUCCUCAUGUACAUGAGGAACAUGAGGAUCACCCAUGUAGAAGGAUUUCCCUUAAAUUAAAAUAGGAUAUACAUAUAUUU | – | – | 0.0886 | 0.0589
CAUAUCGUAAGAGGAUAUAUGAGUCCUACAUGAGGAUCACCCAUGUAGGUGAUCUAACGAGAUUAGUAGAAGGCUUACGAUAUG | 0.0162 | 0.00762 | – | –
GUAGCUUAUGAGAAGGCGAUCAUGAAACAUGAUCGAGGAUAUCAUGUAAACAUGAGGAUCACCCAUGUAUGGGUAUUAUGCUAC | 0.313 | 0.0429 | – | –
AAUAUGUCAUCAGGAUAUCGAGACCGGCGAGUACGAGAAGGGAUGACAUGAGGAUCACCCAUGUGAGACGCGUGAUUUGCAGGU | – | – | 0.105 | 0.304
GUGCACAUUCGAGGAUAUCGGAGAGAGAUCCUUCGAGAAGGCGAUUCAUGCUGUGUUAUUCUGGACAUGAGGAUCACCCAUGUG | 0.326 | 0.172 | – | –
GAUAAACAUGAGGAUCACCCAUGUGAGGAUAUGCGUACGUUGUCCGUAGGCGACGUGCGCAGAAGGCGCAAGGU | – | – | 0.0994 | 0.216
CAGUACUGAGGAUAUACAUGAGGAUCACCCAUGUGUUCCAGCUAGGAAACUAGCAAGAGUAGAAGGCAGUACUG | – | – | 0.0237 | 0.459
CGUAGGAUCCAGAAGGCAUGUACAUGAGGAUCACCCAUGUCAAUAGACAUGAGGAUAUGGAUCCUACGAAAAGUGCGAAAGCAC | 0.0105 | 0.00449 | – | –
GAACUGAAGCAUGGCUUUAGUCGUACAUGAGGAUCACCCAUGUAGGAUAUGGUAGGCAUAGCUUACUAGAAGGAUAGAGUGAUC | – | – | 0.187 | 0.0634
UGGACCGAGCUGUCGGUUGGCUCUUAGGAUAUGACAUGAGGAUCACCCAUGUGGGAUCUAAAUUGUCAGAAGGAGGGUUCUGGG | – | – | 0.0483 | 0.0403
CGUAUGUCAGGAUAUGUGUAUGCCGGUCAGGGCGAGCGGCAGCAGAAGGGACAUGAGGAUCACCCAUGUUCGGG | – | – | 0.0596 | 0.116
GUCAGCUCGUGAGGAUAUACAACACUGCUUCGGCAGUGUAUUAAGAUCACAUGAGGAUCACCCAUGUAGAAGGCACGAGCUGCU | – | – | 0.0129 | 0.276
AUGGAUACCACAGGAUAUACCUGGAAUAUCCAGGUAGAAGGGUGGUCCAUCCUAUGUAAAUACAUGAGGAUCACCCAUGUGUCC | 0.256 | 0.244 | – | –
GUCAUCAAUGAAGGAUAUCUAUGUCCAACAUGAGGAUCACCCAUGUUGAGGAUUACCUAUGUGUAGGAGAAGGUCAAUAUAACU | 0.00801 | 0.00691 | – | –
AAUAAACUCACAGGAUAUAGCAGAGGUCGCGUGAACUUACAGACGACUAUGCUAGAAGGGUGACCACAUGAGGAUCACCCAUGU | 0.869 | 0.149 | – | –
AUGGGACAUGAGGAUCACCCAUGUCAGGAUAUUUAGUCGCUGCGGAAAUGUGUUGGUUGGAGAAGGGACAUCAU | – | – | 0.0383 | 0.0351
UUUUAACAUGAGGAUCACCCAUGUGAGGAUAUCGAAAUUUAUAUUAAUAUUAUUUUAACGAGAAGGCACAUUUU | – | – | 0.0767 | 0.0842
